# Screening results as filed in PubChem.
# Compounds with a hit are over-represented: about 2.3% of the library has one in this group of screens.
# TRPC4 PAM – TRPC4 (mouse) allosteric potentiation. Q9QUQ5. HEK293 TRPC4beta/mu-opioid, DAMGO EC20, Fluo-4 Ca2+ flux; hits give high values. B-score at 10 µM. 310,000 tested, 0.42% active;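 active means B-score of calcium response area above 5 SD of library B-scores, with initial fluorescence ratio within 5 SD of library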;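 further: B-score of integrated fluorescence ratio over time as area under calcium response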
# TRPC6 inh – mouse TRPC6 channel inhibition; AID 2553; Q61143; B-score at 10 µM; 310,000 tested, 1.1% active; HEK293-TRPC6, membrane potential dye, ACh-evoked depolarization; hits give low values;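 active means B-score under library mean minus 3 SD, initial fluorescence not abnormally high, positive integrated signal ratio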;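 further: B-score derived from integrated fluorescence ratio over the kinetic read; more negative B-score means stronger inhibition of depolarization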
# Target sequence (Q61143 whole entry, looked up): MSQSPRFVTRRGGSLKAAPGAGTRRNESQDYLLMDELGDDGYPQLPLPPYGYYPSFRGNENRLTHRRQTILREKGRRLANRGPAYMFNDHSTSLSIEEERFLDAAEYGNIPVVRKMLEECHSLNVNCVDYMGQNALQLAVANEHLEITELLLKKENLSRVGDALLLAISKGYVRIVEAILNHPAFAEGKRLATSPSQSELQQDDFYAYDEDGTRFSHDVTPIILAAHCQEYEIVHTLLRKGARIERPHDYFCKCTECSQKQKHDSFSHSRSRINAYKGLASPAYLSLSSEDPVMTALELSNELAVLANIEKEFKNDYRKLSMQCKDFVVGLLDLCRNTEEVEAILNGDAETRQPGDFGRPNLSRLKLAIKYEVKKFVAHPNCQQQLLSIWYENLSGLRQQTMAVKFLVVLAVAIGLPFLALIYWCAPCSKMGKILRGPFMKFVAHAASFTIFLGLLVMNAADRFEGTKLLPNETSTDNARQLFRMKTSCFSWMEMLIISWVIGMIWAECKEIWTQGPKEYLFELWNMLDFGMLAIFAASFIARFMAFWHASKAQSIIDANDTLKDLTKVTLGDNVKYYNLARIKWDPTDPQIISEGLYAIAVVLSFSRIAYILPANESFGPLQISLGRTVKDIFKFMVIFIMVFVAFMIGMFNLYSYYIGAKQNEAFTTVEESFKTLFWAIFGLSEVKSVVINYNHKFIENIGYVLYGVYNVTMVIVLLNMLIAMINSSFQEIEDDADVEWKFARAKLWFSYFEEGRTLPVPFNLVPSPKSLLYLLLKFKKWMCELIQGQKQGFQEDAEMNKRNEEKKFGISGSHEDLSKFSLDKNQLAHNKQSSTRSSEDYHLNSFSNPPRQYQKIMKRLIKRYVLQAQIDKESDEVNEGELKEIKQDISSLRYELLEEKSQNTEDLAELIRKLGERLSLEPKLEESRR
# TRPC4 agonist – TRPC4 (mouse) channel activation. HEK293 TRPC4beta/mu-opioid, Fluo4 calcium fluorescence; hits give high values. 310,000 tested, 0.49% active. Q9QUQ5. B-score at 10 µM;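 active means B-score above 5 SD of library B-scores, and initial fluorescence ratio not above library mean plus 5 SD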;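 further: positive B-score marks a calcium rise read as TRPC4 activation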
#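 Material: TRPC4beta and mu-opioid receptor HEK293 stable cells | Incubation: 45 min room-temperature Fluo4 loading, 110 s read | Detection: Kinetic Fluo4 calcium fluorescence | Measure: Integrated baseline-normalised fluorescence ratio, converted to per-well B score | Benchmarks: Low control buffer alone, high control maximal DAMGO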
# TRPC6 activator – activates the mouse TRPC6 cation channel; 310,000 tested, 0.13% active; B-score at 10 µM; HEK293-TRPC6 membrane potential dye fluorescence; hits give high values; AID 2550; Q61143;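 active means B-score of the integrated fluorescence ratio above library mean plus 3 SD, and starting fluorescence ratio within library mean plus 5 SD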;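 further: higher score means more depolarization so channel activation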
# TRPC4 block – inhibitors of mouse TRPC4 channel; HEK293 TRPC4beta/mu-opioid, DAMGO-evoked Fluo4 calcium flux; hits give low values; B-score at 10 µM; 300,000 tested, 0.39% active; AID 2247;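 active means B-score over 3 SD under the library average, no early fluorescence shift, positive overall ratio signal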
#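 Signal: kinetic Fluo4 fluorescence imaging of calcium influx. Material: stable TRPC4beta/mu-opioid receptor HEK293 cells. Probe or stimulus: DAMGO in two steps, submaximal then maximal.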
# TRPC4 spec 2 – second check of whether TRPC6 inhibitors also affect mouse TRPC4; shares compounds with TRPC6 inh; HEK293 TRPC4/MOR, membrane potential dye fluorescence; channel activated by saturating DAMGO dose; inhibition, % at 10 µM; 920 tested, 42% active;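 active means compounds whose fluorescence signal differed from control wells by over 3 SD, either direction, in both duplicate plates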
# TRPC4 spec – tests whether TRPC6 inhibitors also affect mouse TRPC4; HEK293 TRPC4/mu-opioid, membrane potential fluorescence; activity change, negative = inhibition, % at 10 µM; shares compounds with TRPC6 inh; AID 2777; 920 tested, 61% active;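 active means rise or fall in signal beyond 3 SD of buffer-only wells in both replicate plates, either sign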;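 further: integrated kinetic ratio of fluorescence range over baseline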
# HEK293 MPD ctr 2-1 – parental HEK293 nonspecific activity of TRPC6 inhibitors, second screen | shares compounds with TRPC6 inh | parental HEK293 membrane potential dye fluorescence; maximal acetylcholine challenge after compound addition | signal change vs control, % at 10 µM | 920 tested, 31% active | AID 2779;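 active means membrane potential signal moving either way by over 3 SD of the maximum-effect control, in both duplicate plates, meaning non-specific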
# HEK293 MPD ctr-1 – counter-screen for TRPC6 inhibitors: effect in parental HEK293 cells. shares compounds with TRPC6 inh. parental HEK293 membrane potential dye fluorescence. membrane potential signal change, % at 10 µM. 920 tested, 60% active. AID 2780;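 active means membrane potential signal shifting up or down by more than 3 SD of buffer-only wells, on both duplicate plates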
# HEK293 MPD ctr-2 – parental HEK293 nonspecific activity of TRPC6 modulators; 2,400 tested, 51% active; shares compounds with TRPC6 inh; membrane potential dye fluorescence; AID 488924; membrane potential signal change, % at 10 µM;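 active means membrane potential signal moves up or down beyond 5 SD from buffer-only wells, on both duplicate plates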
# HEK293 MPD ctr 2-2 – second counter-screen for TRPC6 modulators: effect in parental HEK293 cells; shares compounds with TRPC6 inh; membrane potential dye fluorescence; after compound, maximal acetylcholine stimulation; 2,400 tested, 14% active; inhibition, % at 10 µM;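 active means membrane potential signal drops by more than 5 SD from the mean control signal, in both duplicate plates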;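 further: plate controls were acetylcholine ECmax control wells for no effect and buffer only wells for full effect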
# TRPC4/MOR mod – tests whether TRPC6 modulators also affect mouse TRPC4. shares compounds with TRPC6 inh. HEK293 TRPC4/mu-opioid, membrane potential fluorescence. 2,400 tested, 69% active. AID 488927. percent change from control (negative = decrease, positive = increase), % at 10 µM;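 active means membrane potential signal moved up or down beyond 5 SD of buffer control wells, in both duplicate plates, actives on both sides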;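 further: plate controls were assay buffer wells for no effect and DAMGO maximal-effect wells for full effect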
# TRPC4 ctr inh 2 – second selectivity test of TRPC6 modulators against mouse TRPC4 | HEK293 TRPC4/mu-opioid, membrane potential dye fluorescence; stimulated with maximal-effect DAMGO | 2,400 tested, 55% active | inhibition, % at 10 µM | shares compounds with TRPC6 inh;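 active means drop in membrane potential signal beyond 5 SD of the control wells in both duplicate plates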;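 further: TRPC4 counter screen for TRPC6 hits run under conditions tuned for TRPC6 not TRPC4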
# TRPC6 block conf – confirmation of mouse TRPC6 inhibitors | 3,300 tested, 43% active | shares compounds with TRPC6 inh | HEK293-TRPC6, membrane potential dye, ACh-evoked depolarization | inhibition, % at 10 µM;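 active means fluorescence ratio falls more than 5 SD below the full-stimulation control mean, in both duplicate runs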;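 further: integrated fluorescence ratio of peak minus minimum over baseline after agonist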
# TRPC6 act confirm – confirmation of mouse TRPC6 activators; shares compounds with TRPC6 inh; HEK293-TRPC6 membrane potential dye fluorescence, FDSS; 2,800 tested, 11% active; activation, % at 10 µM;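 active means ratio signal rise beyond 5 SD above unstimulated control wells' mean, seen in both duplicate runs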;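 further: plate controls were buffer EC0 wells for no effect and acetylcholine ECmax response for full effect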
# * = called active by the depositor; i = inactive; / = not tested or not shown.
SMILES,TRPC4 PAM,TRPC6 inh,TRPC4 agonist,TRPC6 activator,TRPC4 block,TRPC4 spec 2,TRPC4 spec,HEK293 MPD ctr 2-1,HEK293 MPD ctr-1,HEK293 MPD ctr-2,HEK293 MPD ctr 2-2,TRPC4/MOR mod,TRPC4 ctr inh 2,TRPC6 block conf,TRPC6 act confirm
Cc1ccccc1CCNCc1cc2cccc(C)c2[nH]c1=O,i,-11*,i,i,i,16%*,i,i,0.1%*,/,/,/,/,94%*,i
N=C1c2ccccc2CN1c1ncccn1,i,-7.3*,i,i,i,/,/,/,/,i,i,-11%*,i,i,i
Fc1cccc(CN2CCN(c3ccc(Cl)cc3)CC2)c1,i,-7.1*,i,i,i,i,i,i,i,/,/,/,/,i,i
NCCNc1ccc([N+](=O)[O-])c2cccnc12,10*,-5.2*,70*,i,i,/,/,/,/,-232%*,i,-31%*,50%*,43%*,i
O=c1c2ccccc2nc(CNCC2CCCO2)n1-c1ccc(F)cc1 (stereo not given),i,i,i,i,i,/,/,/,/,/,/,/,/,/,/
Cc1ccc(CN2CCCC(C(=O)c3cccc(C(F)(F)F)c3)C2)o1 (stereo not given),i,i,i,i,i,/,/,/,/,/,/,/,/,/,/
Cc1cccc(-c2nc3ccc(C(=O)N4CCC5(CC4)OCCO5)cc3nc2-c2cccc(C)c2)c1,i,-7.3*,i,13*,i,/,/,/,/,i,i,14%*,i,79%*,116%*
O=[N+]([O-])c1ccc(C[n+]2c(-c3ccccc3)cc(-c3ccccc3)cc2-c2ccccc2)cc1,i,i,i,i,i,/,/,/,/,/,/,/,/,/,/
COc1cc2c(cc1O)C[C@H]1NCCc3cc4c(c-2c31)OCO4,i,-9.1*,i,i,i,70%*,-28%*,i,-398%*,/,/,/,/,53%*,i
C[N+]1(C)CCC(OC(=O)C(c2ccccc2)c2ccccc2)CC1,i,-7.3*,i,i,i,i,i,-18%*,i,/,/,/,/,91%*,i
C[N+](C)(C)CC#CCN1CCCC1=O,i,-5.9*,86*,i,i,/,/,/,/,103%*,60%*,45%*,i,78%*,/
CN1CCN(Cc2ccc(N)cc2)CC1,i,i,i,i,i,/,/,/,/,/,/,/,/,/,/
CC[n+]1c(/C=C/C=C/c2ccc(N(C)C)cc2)sc2ccccc21,i,i,i,i,i,/,/,/,/,/,/,/,/,/,/
CCNc1cc(N2CCNCC2)ccc1[N+](=O)[O-],35*,-5.7*,i,i,i,/,/,/,/,-214%*,i,-34%*,38%*,i,i
CCCn1cc(CN2CCCC(C(=O)c3cccc(OC)c3)C2)c(C)n1 (stereo not given),i,i,i,i,i,/,/,/,/,/,/,/,/,/,/
CC[N+]12CCC(CC1)C(=C(c1ccccc1)c1ccccc1)C2,i,-6.1*,i,i,i,/,/,/,/,i,69%*,i,i,66%*,i
CCn1ccnc1CN1CCCC(C(=O)c2ccc(SC)cc2)C1 (stereo not given),i,-5*,i,i,i,/,/,/,/,i,i,15%*,i,54%*,/
OC(c1ccccc1)(c1ccccc1)C1CN2CCC1CC2 (stereo not given),i,-7.9*,i,i,i,i,i,i,i,/,/,/,/,i,i
CN(C)c1ccc(CN2CC=C(c3ccc(F)cc3)CC2)cc1,i,-7.9*,i,i,i,75%*,i,i,i,/,/,/,/,i,i
CN1CCN(c2ccc([N+](=O)[O-])c(N/N=C3\CN4CCC3CC4)c2)CC1,i,-12*,i,i,i,/,/,/,/,-230%*,70%*,-48%*,82%*,76%*,i
OC(c1ccccc1)(c1ccc(Cl)cc1)C1CN2CCC1CC2 (stereo not given),i,i,i,i,i,/,/,/,/,/,/,/,/,/,/
CNc1cc(N2CCN(C)CC2)ccc1[N+](=O)[O-],i,i,i,i,i,/,/,/,/,/,/,/,/,/,/
COc1cccc(CNCCc2c[nH]c3ccccc23)c1,i,i,i,i,i,/,/,/,/,/,/,/,/,/,/
O=C(COc1ccc(Cl)cc1)N1CCN(C2CCCC2)CC1,i,i,i,i,i,/,/,/,/,/,/,/,/,/,/
CN1C2CCC1CC(OC(c1ccccc1)c1ccccc1N)C2 (stereo not given),i,-5.6*,i,i,i,/,/,/,/,110%*,92%*,21%*,40%*,88%*,/
